From ChEMBL document CHEMBL1142233, “Treatment of diabetes and atherosclerosis by inhibiting fatty-acid-binding protein aP2” (2007)
The source made the active and inactive calls. No cut-off for these calls is given here.

What was measured:
Mus musculus [1] = assay: Effect on body weight in 5-week old apoE-/- C57BL/6J mouse fed on western diet and 15 mg/kg/day, po drug simultaneously in 5-11 week early intervention study; format: functional
Mus musculus [2] = assay: Effect on glycerol level in 5-week old apoE-/- C57BL/6J mouse fed on western diet and 15 mg/kg/day, po drug simultaneously in 5-11 week early intervention study; format: functional
Summary of the method: (§1)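 Male Apoe−/− mice on western diet (21% fat, 0.21% cholesterol) from 4–5 weeks of age. Oral gavage for 6 weeks from age 5 or 12 weeks; vehicle 10% 1-methyl-2-pyrrolidone, 5% cremophor EL with ethanol in water. Blood taken after 6 h fast before and after treatment. Glucose by meter; insulin by ELISA; lipids and glycerol colorimetric.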

Mus musculus [3] = assay: Decrease in Scd1 expression in liver of ob/ob mouse at 40 mg/kg/day, po; format: functional, organism-based
Summary of the method: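 Liver from male ob/ob mice gavaged daily for 6 weeks from 8 weeks of age, n = 6 per group. mRNA measured by SYBR Green real-time PCR: 95 °C 4 min, then 50 cycles of 95 °C 15 s, 58 °C 30 s, 72 °C 30 s. Normalized to 18s rRNA.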

THP-1 [4] = assay: Reduction of IL1-beta expression in human THP1 cells expressing aP2 relative to control; format: functional, cell-based
[5] = Reduction of IL6 expression mouse aP2+/+ macrophage cells relative to control; format: functional, cell-based
Summary of the method: (§2)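 Mouse aP2⁺/⁺ and aP2-reconstituted aP2⁻/⁻ macrophage lines were grown in RPMI with FBS or 5% LPDS, with inhibitor in DMSO or vehicle. Mcp-1, Il1β, Il6 and Tnf mRNA were measured by SYBR Green qRT-PCR (annealing at 58 °C, 50 cycles), normalized to 18s rRNA and then to untreated cells. Mean ± s.e.m.; at least triplicate.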

[6] = Reduction of IL6 expression mouse aP2-/-R macrophage cells (re-expression of aP2) relative to control; format: functional, cell-based; summary of the method: as §2
THP-1 [7] = assay: Reduction of TNF expression in human THP1 cells expressing aP2 relative to control; format: functional, cell-based
Mus musculus [8] = assay: Increase in insulin sensitivity in ob/ob mouse at 40 mg/kg/day, po after 5 weeks by insulin tolerance test; format: functional, organism-based
Summary of the method: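 Male ob/ob mice, from 8 weeks of age, got 40 mg kg⁻¹ d⁻¹ of the inhibitor or vehicle by oral gavage for 6 weeks. After 5 weeks of treatment and a 6 h fast, insulin was given intraperitoneally (2 IU kg⁻¹). Blood glucose was read with a glucose meter on 3 μl whole blood. Vehicle and treated groups had n = 6 each.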

Mus musculus [9] = assay: Increase in free fatty acid level in ob/ob mouse at 40 mg/kg/day, po after 6 weeks relative to control; format: functional
Summary of the method: (§3)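 Male ob/ob mice given oral gavage daily for 6 weeks from 8 weeks old, n = 6 per group. Blood taken after 6 h fast before and after treatment; fed glucose taken at week 2. Glucose by meter on 3 μl whole blood, insulin by ultrasensitive ELISA, cholesterol, FFA and glycerol by colorimetric microplate assays.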

Mus musculus [10] = assay: Effect on glycerol level in ob/ob mouse at 40 mg/kg/day, po after 6 weeks relative to control; format: functional; summary of the method: as §3
Mus musculus [11] = assay: Increase in whole body glucose disposal and glucose infusion rate in ob/ob mouse at 40 mg/kg/day, po after 4 weeks by hyperinsulinemic-euglycaemic clamp studies; format: functional, organism-based
Summary of the method: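 Clamps were run in ob/ob mice after 4 weeks of oral gavage at 40 mg kg⁻¹ d⁻¹ (vehicle n = 7, treated n = 9), with jugular catheters placed 4 days earlier. Insulin was infused at 12.5 mU kg⁻¹ min⁻¹, 25% glucose at variable rates held basal glycaemia, and ³H-glucose ran at 0.1 μCi min⁻¹. Clamp hepatic glucose production = whole-body uptake minus glucose infusion rate.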

Mus musculus [12] = assay: Increase in glucose uptake in gastrocnemius muscle in ob/ob mouse at 40 mg/kg/day, po after 4 weeks by hyperinsulinemic-euglycaemic clamp studies relative to control; format: functional, organism-based
Summary of the method: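 Ob/ob mice after 4 weeks of treatment, jugular catheterized 4 days earlier. Clamp with insulin at 12.5 mU kg⁻¹ min⁻¹, variable 25% glucose to hold basal glucose, and ³H-glucose at 0.1 μCi min⁻¹ with 2-¹⁴C-DG. Tissue uptake computed from the fitted plasma 2-¹⁴C-DG curve and tissue 2-¹⁴C-DG-6-phosphate content. n = 7 and 9.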

Mus musculus [13] = assay: Effect on body weight in 5-week old apoE-/- C57BL/6J mouse fed on western diet and administered with 15 mg/kg/day, po drug at 12 week in 12-18 week late intervention study; format: functional
Mus musculus [14] = assay: Effect on triglyceride level in 5-week old apoE-/- C57BL/6J mouse fed on western diet and administered with 15 mg/kg/day, po drug at 12 week in 12-18 week late intervention study; format: functional; summary of the method: as §1
Mus musculus [15] = assay: Effect on free fatty acid level in 5-week old apoE-/- C57BL/6J mouse fed on western diet and administered with 15 mg/kg/day, po drug at 12 week in 12-18 week late intervention study; format: functional; summary of the method: as §1
Mus musculus [16] = assay: Effect on adiponectin level in 5-week old apoE-/- C57BL/6J mouse fed on western diet and administered with 15 mg/kg/day, po drug at 12 week in 12-18 week late intervention study; format: functional; summary of the method: as §1
THP-1 [17] = assay: Reduction of cholesterol ester accumulation in human THP1 cells at 25 uM after 4 days relative to control; format: functional; set-up: scale not given: the % may be the effect or the level left
Summary of the method: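 THP-1 monocytes were made into macrophages with 100 nM PMA for 24 h, then loaded for 24 h with 50 μg ml⁻¹ acLDL in 5% LPDS. They were then held 4 days in 10% FBS with 25 μM inhibitor or DMSO. After hexane/isopropanol extraction, cholesterol ester was taken as total minus free cholesterol, per cellular protein.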

Macrophage = assay: Reduction in total cholesterol ester content in mouse aP2+/+ macrophage cells at 25 uM relative to control; format: functional, cell-based
THP-1 [18] = assay: Increase in ABCA1 mRNA level in human THP1 cells at 25 uM relative to control; format: functional, cell-based
THP-1 [19] = assay: Increase in ABCA1 protein level in human THP1 cells at 25 uM relative to control; format: functional, cell-based
THP-1 [20] = assay: Reduction of Mcp1 expression in human THP1 cells expressing aP2 relative to control; format: functional, cell-based
Mus musculus [21] = assay: Decrease in F4/80 (Emr1) expression in ob/ob mouse adipose tissue at 40 mg/kg/day, po; format: functional, organism-based
Mus musculus [22] = assay: Decrease in IL6 expression in ob/ob mouse adipose tissue at 40 mg/kg/day, po; format: functional, organism-based
[23] = Reduction of IL1-beta expressed in mouse aP2-/-R macrophage cells (re-expression of aP2) relative to control; format: functional, cell-based; summary of the method: as §2
Mus musculus [24] = organism: Mus musculus; assay: Decrease in fatty acid uptake in wild type mouse aP2+/+ mal1+/+ preadipocytes after 24 hrs; format: functional
Summary of the method: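 Immortalized mouse pre-adipocytes differentiated with dexamethasone, IBMX, rosiglitazone and insulin, then insulin alone. Cells incubated 24 h in DMEM with 2% FBS plus inhibitor, then moved to DMEM with 2% BSA and given ³H-stearate at 37 °C for 30 min. Lysate counted by scintillation; values normalized to protein and expressed as % of untreated.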

SMILES: CCc1c(-c2ccccc2)c(-c2ccccc2)nn1-c1ccccc1-c1cccc(OCC(=O)O)c1
- Activity (Mus musculus [1]): 30.3 g
- Activity (Mus musculus [2]): 2.31 mM
- Activity (Mus musculus [3]): Active
- Activity (THP-1 [4]): Active
- Activity [5]: Active
- Activity [6]: Active
- Activity (THP-1 [7]): Active
- Activity (Mus musculus [8]): Active
- Activity (Mus musculus [9]): 0.9 mM
- Activity (Mus musculus [10]): 0.56 mM
- Activity (Mus musculus [11]): Active
- Activity (Mus musculus [12]): Active
- Activity (Mus musculus [13]): 37 g
- Activity (Mus musculus [14]): 410.7 mg/dL
- Activity (Mus musculus [15]): 2.55 mM
- Activity (Mus musculus [16]): 5.78 µg/mL
- Activity (THP-1 [17]): 44%
- Activity (Macrophage): Active
- Activity (THP-1 [18]): Active
- Activity (THP-1 [19]): Active
- Activity (THP-1 [20]): Active
- Activity (Mus musculus [21]): Active
- Activity (Mus musculus [22]): Active
- Activity [23]: Active
- Activity (Mus musculus [24]): Dose-dependent effect
